Data reported in ChEMBL document CHEMBL4266059, “Synthesis of Cyanoenone-Modified Diterpenoid Analogs as Novel Bmi-1-Mediated Antitumor Agents” (ACS Med Chem Lett, 2018).
The source made the active and inactive calls. The rule behind the calls is not given here.

What was measured:
HCT-116 [1] = experiment: Inhibition of cancer stem cell proliferation in human HCT116 cells assessed as CD133/CD44-positive cell population at 1 uM after 48 hrs by flow cytometry (reference value: 85.1 to 86.6%); assay type: functional; parameters: scale not given: the % may be the effect or the level left
[2] = Selectivity index, ratio of IC50 for HAF to IC50 for human HCT116 cells; assay type: toxicity; details: HAF cells versus HCT116 cells, read-out: Ratio IC50
HCT-116 [3] = experiment: Induction of apoptosis in human HCT116 cells after 48 hrs by Annexin V/propidium iodide staining based flow cytometry; assay type: functional, cell-based
Summary of the method: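 HCT116 cells treated for 48 h; apoptosis scored by flow cytometry as early and late apoptotic fractions, compared with untreated controls.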

[4] = Selectivity index, ratio of IC50 for HAF to IC50 for human HCT8 cells; assay type: toxicity; details: HAF cells versus HCT8 cells, read-out: Ratio IC50
HCT-116 [5] = experiment: Antimigratory activity against human HCT116 cells at 1 uM after 24 hrs by crystal violet staining based transwell migration assay relative to control; assay type: functional
Summary of the method: (§1)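 HCT116 cells in transwell chambers; migration compared with untreated control (0 μM).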

HCT-116 [6] = experiment: Antiproliferative activity against human HCT116 cells after 72 hrs by SRB assay; assay type: functional, cell-based; details: HCT-116, 72 h
HCT-116 [7] = experiment: Inhibition of cancer stem cell proliferation in human HCT116 cells assessed as decrease in CD133/CD44-positive cell population after 48 hrs by flow cytometry; assay type: functional, cell-based
Summary of the method: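 HCT116 cells, which coexpress CD133 and CD44; the CD133+/CD44+ stem-like population was quantified by flow cytometry after treatment over a concentration series.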

HCT-116 [8] = experiment: Antimigratory activity against human HCT116 cells at 0.5 uM after 24 hrs by crystal violet staining based transwell migration assay relative to control; assay type: functional; summary of the method: as §1
[9] = molecular target: T1, Polycomb complex protein BMI-1 (Homo sapiens) (UniProt P35226); experiment: Inhibition of Bmi1 in human HCT116 cells assessed as reduction in H2A-K119Ub level after 8 hrs by Western blot analysis; assay type: cell-based
T1 sequence (whole entry): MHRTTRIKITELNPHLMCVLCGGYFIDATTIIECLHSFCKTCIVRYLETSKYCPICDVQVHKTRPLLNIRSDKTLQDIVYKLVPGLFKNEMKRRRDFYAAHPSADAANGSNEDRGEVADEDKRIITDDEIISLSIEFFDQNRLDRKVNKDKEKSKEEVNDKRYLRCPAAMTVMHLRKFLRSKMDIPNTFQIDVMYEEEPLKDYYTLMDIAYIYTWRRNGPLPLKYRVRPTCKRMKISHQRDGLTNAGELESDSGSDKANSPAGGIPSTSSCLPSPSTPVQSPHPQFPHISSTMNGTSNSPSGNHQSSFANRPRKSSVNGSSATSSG
Summary of the method: (§2)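 HCT116 cells treated with test agents at the indicated concentrations for 8 h. Bmi-1, H2A-K119 ubiquitinated H2A (ub-H2A), total H2A and Ring1b detected by Western blot.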

HCT-8 = experiment: Antiproliferative activity against human HCT8 cells after 72 hrs by SRB assay; assay type: functional, cell-based; details: HCT-8, 72 h
Mus musculus [10] = experiment: Toxicity in nude mouse xenografted with human HCT116 cells assessed as change in body weight at 5 to 10 mg/kg/day, ip for 18 days; assay type: organism-based; details: in vivo, 432 h
Summary of the method: (§3)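 HCT116 subcutaneous xenografts in nude mice; mice randomized into groups of n = 6 and given vehicle (DMSO), test article or reference intraperitoneally daily for 18 days, then sacrificed. End points were excised tumor weight and volume, body weight, histology of heart, liver, spleen, lung and kidney, and immunohistochemistry of tumors for Ki67 and Bmi-1.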

Mus musculus [11] = experiment: Toxicity in nude mouse xenografted with human HCT116 cells assessed as abnormality in spleen at 5 to 10 mg/kg/day, ip for 18 days by hematoxylin and eosin staining based microscopic analysis; assay type: organism-based; details: in vivo, 432 h; summary of the method: as §3
HCT-116 [12] = experiment: Antitumor activity against human HCT116 cells xenografted in nude mouse assessed as reduction in Ki67 expression in tumor at 5 to 10 mg/kg/day, ip for 18 days by IHC analysis; assay type: functional, organism-based; summary of the method: as §3
HCT-116 [13] = experiment: Antitumor activity against human HCT116 cells xenografted in nude mouse assessed as tumor growth inhibition at 5 mg/kg/day, ip for 18 days; assay type: functional, organism-based; summary of the method: as §3
Mus musculus [14] = experiment: Decrease in Bmi1 expression in tumors of nude mouse xenografted with human HCT116 cells at 5 to 10 mg/kg/day, ip for 18 days by IHC analysis; assay type: functional, organism-based; summary of the method: as §3
Mus musculus [15] = experiment: Toxicity in nude mouse xenografted with human HCT116 cells assessed as abnormality in lung at 5 to 10 mg/kg/day, ip for 18 days by hematoxylin and eosin staining based microscopic analysis; assay type: organism-based; details: in vivo, 432 h; summary of the method: as §3
Mus musculus [16] = experiment: Toxicity in nude mouse xenografted with human HCT116 cells assessed as abnormality in heart at 5 to 10 mg/kg/day, ip for 18 days by hematoxylin and eosin staining based microscopic analysis; assay type: organism-based; details: in vivo, 432 h; summary of the method: as §3
Mus musculus [17] = experiment: Toxicity in nude mouse xenografted with human HCT116 cells assessed as abnormality in liver at 5 to 10 mg/kg/day, ip for 18 days by hematoxylin and eosin staining based microscopic analysis; assay type: organism-based; details: in vivo, 432 h; summary of the method: as §3
Mus musculus [18] = experiment: Toxicity in nude mouse xenografted with human HCT116 cells assessed as abnormality in kidney at 5 to 10 mg/kg/day, ip for 18 days by hematoxylin and eosin staining based microscopic analysis; assay type: organism-based; details: in vivo, 432 h; summary of the method: as §3
HCT-116 [19] = experiment: Antimigratory activity against human HCT116 cells after 24 hrs by crystal violet staining based transwell migration assay; assay type: functional, cell-based
Summary of the method: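 HCT116 cells were tested for migration through a transwell chamber at 0.5 and 1 μM, compared against an untreated (0 μM) control. Significance was assessed versus that control.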

HT-29 = experiment: Antiproliferative activity against human HT-29 cells after 72 hrs by SRB assay; assay type: functional, cell-based; details: HT-29, 72 h
HCT-116 [20] = experiment: Effect on total H2A protein expression in human HCT116 cells at 0.5 to 4 uM after 8 hrs by Western blot analysis; assay type: functional, cell-based; summary of the method: as §2
[21] = Selectivity index, ratio of IC50 for HAF to IC50 for human HT-29 cells; assay type: toxicity; details: HAF cells versus HT-29 cells, read-out: Ratio IC50
HCT-116 [22] = experiment: Inhibition of Bmi1 protein expression in human HCT116 cells after 8 hrs by Western blot analysis; assay type: functional, cell-based; details: for IC50: HCT-116, 8 h
HCT-116 [23] = experiment: Induction of apoptosis in human HCT116 cells at 1 uM after 48 hrs by Annexin V/propidium iodide staining based flow cytometry relative to control; assay type: functional
[24] = Antiproliferative activity against HAF after 72 hrs by SRB assay; parameters: species or system Homo sapiens
HCT-116 [25] = experiment: Inhibition of colony formation in human HCT116 cells after 7 days by crystal violet staining based assay; assay type: functional, cell-based
Summary of the method: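 HCT116 colony formation assay over a concentration series; read-out was colony number and size.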

HCT-116 [26] = experiment: Effect on total Ring1b protein expression in human HCT116 cells at 0.5 to 4 uM after 8 hrs by Western blot analysis; assay type: functional, cell-based; summary of the method: as §2
HCT-116 [27] = experiment: Potency index, ratio of PTC-209 IC50 to compound IC50 for antiproliferative activity against human HCT116 cells; assay type: functional
Mus musculus [28] = experiment: Toxicity in nude mouse xenografted with human HCT116 cells assessed as change in body weight at 10 mg/kg/day, ip for 18 days; assay type: organism-based; details: in vivo, 432 h
HCT-116 [29] = experiment: Antitumor activity against human HCT116 cells xenografted in nude mouse assessed as reduction in Ki67 expression in tumor at 10 mg/kg/day, ip for 18 days by IHC analysis; assay type: functional, organism-based
Summary of the method: (§4)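 Subcutaneous HCT116 xenografts in nude mice, randomized into groups of n = 6. Dosing was daily intraperitoneal injection for 18 days with DMSO as vehicle control. Mice were then sacrificed, and excised tumors were stained by immunohistochemistry for Ki67 and Bmi-1, compared with vehicle-treated controls.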

HCT-116 [30] = experiment: Antitumor activity against human HCT116 cells xenografted in nude mouse assessed as tumor growth inhibition at 10 mg/kg/day, ip for 18 days; assay type: functional, organism-based
Summary of the method: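 Nude mice bearing subcutaneous HCT116 tumors, randomized four groups (n = 6 each), including a DMSO vehicle group. Dosing was intraperitoneal once daily for 18 days, then sacrifice. Removed tumors were weighed and tumor volume recorded, and body weight was followed. Significance was tested versus vehicle control.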

HCT-116 [31] = experiment: Inhibition of colony formation in human HCT116 cells at 0.1 to 0.4 uM after 7 days by crystal violet staining based assay; assay type: functional, cell-based
Mus musculus [32] = experiment: Decrease in Bmi1 expression in tumors of nude mouse xenografted with human HCT116 cells at 10 mg/kg/day, ip for 18 days by IHC analysis; assay type: functional, organism-based; summary of the method: as §4

COc1cc2c(cc1C(=O)Nc1ccccc1OC(F)(F)F)CC[C@H]1C(C)(C)C(=O)C(C#N)=C[C@]21C
Activity (HCT-116 [1]): 56.1% | selectivity ratio [2]: 7.3 to 13.1 | Activity (HCT-116 [3]): Dose-dependent effect | selectivity ratio [4]: 7.3 to 13.1 | Activity (HCT-116 [5]): 70% | IC50 (HCT-116 [6]): 0.25 µM | inhibition (HCT-116 [7]): Dose-dependent effect | Activity (HCT-116 [8]): 30% | inhibition [9]: Dose-dependent effect | IC50 (HCT-8): 0.36 µM | Activity (Mus musculus [10]): Non-Toxic | Activity (Mus musculus [11]): Non-Toxic | Activity (HCT-116 [12]): Active | TGI (HCT-116 [13]): Active | Activity (Mus musculus [14]): Active | Activity (Mus musculus [15]): Non-Toxic | Activity (Mus musculus [16]): Non-Toxic | Activity (Mus musculus [17]): Non-Toxic | Activity (Mus musculus [18]): Non-Toxic | Activity (HCT-116 [19]): Dose-dependent effect | IC50 (HT-29): 0.45 µM | Activity (HCT-116 [20]): inactive | selectivity ratio [21]: 7.3 to 13.1 | inhibition (HCT-116 [22]): Dose-dependent effect | IC50 (HCT-116 [22]): 0.83 µM | Activity (HCT-116 [23]): 20.29% | IC50 [24]: 3.28 µM | inhibition (HCT-116 [25]): Dose-dependent effect | Activity (HCT-116 [26]): inactive

COc1cc2c(cc1C(=O)Nc1ccc(OC(F)(F)F)cc1)CC[C@H]1C(C)(C)C(=O)C(C#N)=C[C@]21C
selectivity ratio [2]: 5.4 to 10.7 | selectivity ratio [4]: 5.4 to 10.7 | IC50 (HCT-116 [6]): 0.3 µM | IC50 (HCT-8): 0.6 µM | Ratio IC50 (HCT-116 [27]): 2 | IC50 (HT-29): 0.54 µM | selectivity ratio [21]: 5.4 to 10.7 | IC50 [24]: 3.22 µM

COc1cc(Br)c(Nc2nc(-c3c(C)nc4ncccn34)cs2)c(Br)c1
Activity (HCT-116 [1]): 79.7% | selectivity ratio [2]: 1.6 to 1.7 | selectivity ratio [4]: 1.6 to 1.7 | Activity (Mus musculus [28]): Non-Toxic | IC50 (HCT-116 [6]): 0.65 µM | inhibition [9]: Dose-dependent effect | Activity (HCT-116 [29]): Active | IC50 (HCT-8): 0.59 µM | TGI (HCT-116 [30]): Active | inhibition (HCT-116 [31]): Active | Activity (HCT-116 [19]): Dose-dependent effect | IC50 (HT-29): 0.61 µM | Activity (HCT-116 [20]): inactive | selectivity ratio [21]: 1.6 to 1.7 | inhibition (HCT-116 [22]): Dose-dependent effect | IC50 (HCT-116 [22]): 0.7 µM | Activity (HCT-116 [23]): 14.74% | IC50 [24]: 1.03 µM | Activity (Mus musculus [32]): Active | Activity (HCT-116 [26]): inactive

COC(=O)[C@]12CCC(C)(C)C[C@H]1[C@H]1C(=O)C=C3[C@@]4(C)C=C(C#N)C(=O)C(C)(C)[C@@H]4CC[C@@]3(C)[C@]1(C)CC2 [BARDOXOLONE METHYL]
selectivity ratio [2]: 7.2 to 8.4 | selectivity ratio [4]: 7.2 to 8.4 | IC50 (HCT-116 [6]): 0.25 µM | IC50 (HCT-8): 0.29 µM | IC50 (HT-29): 0.28 µM | selectivity ratio [21]: 7.2 to 8.4 | inhibition (HCT-116 [22]): Active | IC50 [24]: 2.1 µM

COc1cc2c(cc1C(=O)Nc1ccc(OC(F)(F)F)cc1)CC[C@H]1C(C)(C)C(=O)C=C[C@]21C
selectivity ratio [2]: 3 to 3.8 | selectivity ratio [4]: 3 to 3.8 | IC50 (HCT-116 [6]): 4.56 µM | IC50 (HCT-8): 5.67 µM | IC50 (HT-29): 4.09 µM | selectivity ratio [21]: 3 to 3.8 | inhibition (HCT-116 [22]): inactive | IC50 [24]: 17.1 µM
